Data taken from PMC7217734 (Journal of biomolecular structure & dynamics, 2019).
Residues, ends and D or L forms follow the SMILES beside them.

Columns and labels:
[1] = target: T1, peptide 91a (coil 1A of vimentin) (Homo sapiens, UniProt P08670, A91E/F96L/I92R/N93L/Q126R/Q127R/T94A/V121L); assay: Isothermal titration calorimetry; format: binding; conditions: NANO ITC; 374a 0.540mM in syringe, 91a 0.095mM in cell
T1 sequence (P08670 with tags, fused parts or gaps V121L/Q126R/Q127R limits assumed): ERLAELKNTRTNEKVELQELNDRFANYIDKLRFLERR
Summary of the method: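 The peptides were dissolved in 10 mM Tris pH 8.0. In a low-volume nano calorimeter, the syringe peptide was titrated into the cell peptide in 20 injections of 2.5 µl. Raw heat rate was recorded in µJ/s, and each injection peak was integrated to µJ. The isotherm gave the dissociation constant and stoichiometry n.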

Dynamic light scattering = format: physicochemical; conditions: 25°C, 1 mg/ml; 50mM NaCl, 10mM Tris-HCl (pH 7.5); individual peptide

## CC[C@H](C)[C@H](NC(=O)[C@H](CCC(=O)O)NC(=O)[C@@H](NC(=O)[C@H](CC(=O)O)NC(=O)[C@H](CC(C)C)NC(=O)[C@H](C)NC(=O)[C@H](CCSC)NC(=O)[C@H](CCCCN)NC(=O)[C@@H](NC(=O)[C@H](CC(N)=O)NC(=O)[C@H](CC(C)C)NC(=O)[C@H](CC(C)C)NC(=O)[C@H](CC(=O)O)NC(=O)[C@H](CCC(N)=O)NC(=O)[C@H](Cc1ccc(O)cc1)NC(=O)[C@H](CCC(=O)O)NC(=O)[C@H](CCCNC(=N)N)NC(=O)[C@H](CCC(=O)O)NC(=O)[C@H](CC(C)C)NC(=O)[C@H](CCCNC(=N)N)NC(=O)[C@H](C)NC(=O)[C@H](CC(C)C)NC(=O)[C@H](CCC(=O)O)NC(=O)[C@@H](N)CCC(=O)O)C(C)C)[C@@H](C)CC)C(=O)N[C@@H](C)C(=O)N[C@H](C(=O)N[C@@H](Cc1ccc(O)cc1)C(=O)N[C@@H](CCCNC(=N)N)C(=O)N[C@@H](CCCCN)C(=O)N[C@@H](CC(C)C)C(=O)N[C@@H](CC(C)C)C(=O)N[C@@H](CCC(=O)O)C(=O)N[C@@H](C)C(=O)N[C@@H](CC(C)C)C(=O)N[C@@H](CCC(=O)O)C(=O)N[C@@H](CO)C(=O)N[C@@H](CCCNC(=N)N)C(=O)O)[C@@H](C)O [peptide 374a] (H-EELARLEREYQDLLNVKMALDIEIATYRKLLEALESR-OH; N-terminus and C-terminus assumed)
[1]
  stoichiometric ratio n: ~1
  thermodynamic character of interaction, in words: enthalpy-driven interaction
Dynamic light scattering
  aggregation by DLS, in words: aggregation is occurring
